PubChem BioAssay AID720702 (The Scripps Research Institute Molecular Screening Center, 2013)
Hit rate of the full screen: of about 370,000 compounds, about 1,200 (0.32%) were called active. The sample holds actives, similar compounds and a random draw of the others, so the mix is not that of the screen. Unmarked numbers belong to inactive results.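 How the source made its calls: active means inhibition above the mean of all tested compounds plus 3 SD, set per campaign (cut at about 25% in these data); inactive means the rest.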

Molecular target: Tyrosyl-DNA phosphodiesterase 2 (Homo sapiens) (UniProt O95551)
Test: human TDP2 enzyme inhibitors, primary screen, biochemical, epi absorbance, recombinant enzyme (AID 720702);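 further: 0% = DMSO with enzyme and 100% = buffer with substrate but no TDP2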
Details: recombinant TDP2, T5PNP hydrolysis, p-nitrophenol absorbance 415 nm; at 12.8 µM; stronger effect = higher value
In short: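 Incubation: 2 h at 37 °C; Test system: recombinant human TDP2; Quantity: enzyme 120 nM; Read-out basis: percent inhibition; Medium: 50 mM Tris-HCl pH 7.5 with Mg2+, KCl, DTT, BSA; Repeats: single replicate; Compound: 12.8 µM single point, 1% DMSO; Signal: epi absorbance; Reagent: 5 mM T5PNP chromogenic substrate; Benchmarks: no-enzyme high, DMSO-plus-enzyme low.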

Sequence of Tyrosyl-DNA phosphodiesterase 2 (Homo sapiens) (O95551 whole entry, looked up): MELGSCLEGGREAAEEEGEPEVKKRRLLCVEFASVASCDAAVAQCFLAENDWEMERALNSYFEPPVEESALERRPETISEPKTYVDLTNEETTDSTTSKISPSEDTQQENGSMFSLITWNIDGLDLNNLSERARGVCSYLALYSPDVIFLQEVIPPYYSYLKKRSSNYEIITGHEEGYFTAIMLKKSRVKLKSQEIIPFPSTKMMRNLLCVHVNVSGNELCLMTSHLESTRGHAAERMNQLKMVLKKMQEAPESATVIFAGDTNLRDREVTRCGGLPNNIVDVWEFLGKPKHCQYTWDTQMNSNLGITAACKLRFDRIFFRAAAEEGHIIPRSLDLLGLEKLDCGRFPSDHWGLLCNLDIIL

First: C=CCc1cc(C)ccc1OCCCn1ccnc1
Second: Cc1ccc(S(=O)(=O)N(CCCN(C)C)Cc2ccc3c(c2)OCO3)cc1
The inhibition of the first is lower: -6.81% for the first, 3.37% for the second.

Compared with `CCCOc1ccc(Oc2c(Cl)cnn(Cc3cccc4ccccc34)c2=O)cc1`, `Brc1ccc(COCCc2cn(Cc3ccccc3)c3ccccc23)cc1` is higher in inhibition: -7.56% for the first, -2.78% for the second.

First: COc1ccc(N(CC(=O)Nc2cc(OC)cc(OC)c2)S(=O)(=O)c2c(C)n[nH]c2C)cc1
Second: COc1cc(CCC(=O)OCC(=O)Nc2cccc(S(N)(=O)=O)c2)cc(OC)c1OC
The inhibition of the first is higher: 10.8% for the first, -0.17% for the second.

Compared with `COc1cc(NC(=O)COC(=O)c2cnc(C)cn2)c(C)cc1[N+](=O)[O-]`, `COc1ccc(C(=O)OCc2cc(=O)n3ccsc3n2)cc1F` is lower in inhibition: -5.59% for the first, -6.94% for the second.

Compared with `Cc1ccc(-n2c(SCC(=O)Nc3ccc(S(=O)(=O)Nc4nccs4)cc3)nnc2-c2ccncc2)cc1`, `O=C(Cc1ccc(NC(=O)C2CCCN(C(=O)CCc3ccccc3)C2)cc1)Nc1ccc(C(=O)N2CCOCC2)cc1` (stereo unspecified) is lower in inhibition: -0.21% for the first, -19.6% for the second.

Compared with `CCCCCCCCCCCCN1[C@@H](CC(C)=O)c2cc(F)cc(F)c2S1(=O)=O`, `CCCCCc1ccc(-c2ccc(OCC)cc2)nc1` is lower in inhibition: 2.78% for the first, -8.17% for the second.

First: Cc1cc(S(=O)(=O)NC2CCCCC2)ccc1OCC(=O)NCc1cccnc1
Second: CC1CCN(c2ccc(C(=O)O)cc2NS(=O)(=O)c2ccc(Br)s2)CC1
The inhibition of the first is lower: -6.47% for the first, 4.53% for the second.

Compared with `CCOC(=O)c1c(C)oc(C)c(C(=O)OCC)c1=O`, `CCOC(=O)C1=C(C)c2ccccc2OC1C(=O)OCC` (stereo unspecified) is higher in inhibition: -25% for the first, -3.4% for the second.

Going from `Fc1ccc2nc(COCc3nc4ccc(F)cc4[nH]3)[nH]c2c1` to `CSc1ccccc1OCc1cc(C(=O)N(C)CCc2c(C)n[nH]c2C)no1`, the inhibition rises from -1.58% to 6.82%.

For `COc1cc(NC(=O)COC(=O)c2ccc([N+](=O)[O-])s2)cc(OC)c1OC`, the inhibition was 31.6% (active).
With `CCOC(=O)c1c(C)[nH]c2c1-c1ccccc1C(=O)C2=O` the inhibition was 55.1% (active).
For `Cc1ccc(OCCCCc2c(C)n[nH]c2C)cc1`, the inhibition was 25.9% (active).
